“And” between values parts separate entries of the source, which are not always exact repeats. Equal values may be shown once. “Also recorded” adds a separate entry of the source.
What was measured:
[1] = tested on: cGMP antibody (ENZO cGMP-EIA); experiment: ENZO cGMP-EIA, acetylation protocol; type: binding; settings: for Specificity ENZO cGMP-EIA: EC50cGMP/EC50Analog, acetylated
[2] = tested on: cGMP antibody (IBL cGMP-RIA); experiment: IBL cGMP-RIA; type: binding; settings: for Specificity IBL cGMP-RIA: EC50cGMP/EC50Analog; for Binding constant relative to cGMP: IBL cGMP-RIA
Lipophilicity = type: physicochemical; settings: calculated from log Kw data, cGMP scale
[3] = tested on: cAMP antibody (ENZO cAMP-EIA); experiment: ENZO cAMP-EIA, acetylation protocol; type: binding; settings: for Specificity ENZO cAMP-EIA: EC50cAMP/EC50Analog, acetylated
[4] = tested on: cAMP antibody (IBL cAMP-RIA); experiment: IBL cAMP-RIA; type: binding; settings: for Specificity IBL cAMP-RIA: EC50cAMP/EC50Analog
[5] = tested on: PKA (VASP phosphorylation) in human platelets; experiment: VASP phosphorylation western blot, pVASP Ser-157; type: cell-based; settings: for Concentration needed for comparable VASP phosphorylation (PKA activation): pVASP antibody 5C6
Method in brief: (§1)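 Washed human platelets were exposed to various analog concentrations for the indicated times. Protein extracts (10 µg) were run on 9% reducing SDS-PAGE and wet-blotted to nitrocellulose. Blots were blocked in 3% milk/Tris-saline-Tween and probed 1:10,000 with 16C2 (pVASP Ser-239, PKG site) or 5C6 (pVASP Ser-157, PKA site). HRP goat anti-mouse (1:5,000) and ECL gave detection.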

PKA II = settings: ref Poppe et al. (2008); cited from earlier work
[6] = tested on: cGMP antibody (Cayman cGMP-EIA); experiment: Cayman cGMP-EIA; type: binding; settings: EC50cGMP/EC50Analog
human platelets = experiment: Cell membrane permeability in washed human platelets; type: in vitro ADME; settings: for Time to equilibrium of inside/outside concentration: platelets, Fig. 1b; for cNMP conc. inside platelets (% of external): washed human platelets, 37°C, normally 20 min; for Diffusion into the cell, result in words: compounds with log Kw < 1
Method in brief: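 Human blood from medication-free donors was collected into citrate–EGTA buffer. Platelet-rich plasma (300×g) was pelleted (380×g), washed in Hepes buffer pH 7.4 and used at 3 × 10^8 platelets/ml. Cells were exposed to analogs at 37°C, normally for 20 min or over a time course. They were lysed in […] buffer pH 8.1 with 1 mM IBMX on ice, then freeze/thaw and needle disruption. Lyophilized supernatant went to EIA, assuming a 5.2 fl cell volume.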

[7] = tested on: PKG (VASP phosphorylation) in human platelets; experiment: VASP phosphorylation western blot, pVASP Ser-239; type: cell-based; settings: for Concentration for maximal VASP phosphorylation: after 20 min, pVASP antibody 16C2
Method in brief: as §1

PKG Iβ = settings: ref Poppe et al. (2008); cited from earlier work
[8] = tested on: cAMP antibody (ENZO cAMP-EIA); experiment: ENZO cAMP-EIA, non-acetylated; type: binding; settings: non-acetylated cAMP-EIA from ENZO
CHO cells = experiment: Cell membrane permeability in CHO cells; type: in vitro ADME, Chinese hamster; settings: serum-free medium, normally 20 min
Method in brief: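 CHO cells were grown in DMEM with 10% FBS and 1% penicillin/streptomycin at 37°C, 5% CO2. Cells were exposed to various analog concentrations in serum-free medium, normally for 20 min, then PBS-washed. Lysis used hypotonic buffer on ice for 30 min, scraping, liquid-nitrogen freeze/thaw and needle disruption. Cleared supernatant was lyophilized for EIA. Intracellular concentration assumed a 1.5 pl cell volume; % permeability = intracellular/extracellular […].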

[9] = tested on: cGMP antibody (ENZO cGMP-EIA); experiment: ENZO cGMP-EIA, non-acetylated; type: binding; settings: non-acetylated cGMP-EIA from ENZO
[10] = tested on: cAMP and cGMP antibodies of the tested immunoassays; experiment: Interference with the tested cAMP and cGMP immunoassays; type: binding

## O=c1c2nc(Br)n([C@@H]3O[C@@H]4CO[P@@](O)(=S)O[C@H]4[C@H]3O)c2nc2[nH]c(-c3ccccc3)cn12 (single isomer, unassigned) [Rp-8-Br-PET-cGMPS]
[1]
  Cross-reactivity / binding to the cGMP antibody in the EIA, result in words: does not bind
  Specificity ENZO cGMP-EIA: 0.002
[2]
  Specificity IBL cGMP-RIA: 0.011
Lipophilicity
  Relative lipophilicity: 200

## Nc1ncnc2c1nc(Br)n2C1OC2COP(O)(=S)OC2C1O (single isomer, unassigned) [Rp-8-Br-cAMPS, 8-Bromoadenosine-3`,5`- cyclic monophosphorothioate, Rp-isomer]
[3]
  Specificity ENZO cAMP-EIA: 0.003

## Nc1ncnc2c1ncn2[C@@H]1O[C@@H]2COP(O)(=S)O[C@H]2[C@H]1O (single isomer, unassigned) [Rp-cAMPS, Adenosine- 3`,5`- cyclic monophosphorothioate, Rp-isomer]
[3]
  Cross-reactivity in the cAMP-EIA, result in words: strong cross-reactivity; also recorded: significant cross-reactivity
  Specificity ENZO cAMP-EIA: 0.68
[4]
  Specificity IBL cAMP-RIA: 0.67
[4]; IBL cAMP-RIA
  Binding constant relative to cAMP: ~66%

## Nc1nc2c(ncn2[C@@H]2O[C@@H]3COP(O)(=S)O[C@H]3[C@H]2O)c(=O)[nH]1 (single isomer, unassigned) [Rp-cGMPS, Guanosine- 3`,5`- cyclic monophosphorothioate, Rp-isomer]
[1]
  Specificity ENZO cGMP-EIA: 0.0027
[2]
  Specificity IBL cGMP-RIA: 0.10

## O[C@@H]1[C@@H]2OP(O)(=S)OC[C@H]2O[C@H]1n1cnc2cc(Cl)c(Cl)cc21 (single isomer, unassigned) [Sp-5,6-DCl-cBIMPS]
[4]
  Specificity IBL cAMP-RIA: 0.005
[5]
  Concentration needed for comparable VASP phosphorylation (PKA activation): 100 µM
PKA II
  Activation PKA II Ka: 0.12 µM

## O=C(Nc1ncnc2c1ncn2[C@@H]1O[C@@H]2COP(=O)(O)OC2C1O)c1ccccc1 (stereo in doubt) [6-Bnz-cAMP, N^6-Benzoyladenosine-3`,5`- cyclic monophosphate]
[3]
  Specificity ENZO cAMP-EIA: 0.006
[4]
  Specificity IBL cAMP-RIA: 0.009

## Nc1nc2c(nc(Sc3ccc(Cl)cc3)n2C2O[C@@H]3COP(=O)(O)O[C@H]3[C@H]2O)c(=O)[nH]1 (stereo in doubt) [8-pCPT-cGMP, 8-(4-Chlorophenylthio)guanosine-3`,5`- cyclic monophosphate]
[1]
  Cross-reactivity / binding to the cGMP antibody in the EIA, result in words: strong cross-reactivity
  Specificity ENZO cGMP-EIA: 2.40
[2]
  Specificity IBL cGMP-RIA: 0.30
  Binding constant relative to cGMP: ~30%
[6]
  Specificity Cayman cGMP-EIA: 0.0008
Human platelets
  Time to equilibrium of inside/outside concentration: 10 to 20 min
  cNMP conc. inside platelets (% of external): 19.6 ± 4.7%
[7]; human platelets
  Concentration for maximal VASP phosphorylation: 50 µM
PKG Iβ
  Activation PKG Iβ Ka: 0.9 µM

## Nc1ncnc2c1ncn2[C@H]1C[C@@H]2OP(=O)(O)OC[C@H]2O1 [2′-dcAMP, 2`- Deoxyadenosine- 3`,5`- cyclic monophosphate]
[3]
  Specificity ENZO cAMP-EIA: 0.034
[8]
  Relative binding EC50cAMP/EC50Analog: 0.22
Human platelets
  Diffusion into the cell, result in words: too hydrophilic for any diffusion into the cell
  cNMP conc. inside platelets (% of external): 0.2 ± 0.3%
CHO cells
  cNMP conc. inside CHO cells (% of external): 0.1 ± 0.2%
[5]
  VASP phosphorylation (PKA site), result in words: no VASP phosphorylation

## Nc1nc2c(ncn2[C@H]2C[C@@H]3OP(=O)(O)OC[C@H]3O2)c(=O)[nH]1 [2′-dcGMP, 2`- Deoxyguanosine- 3`,5`- cyclic monophosphate]
[1]
  Specificity ENZO cGMP-EIA: 0.052
[9]
  Relative binding EC50cGMP/EC50Analog: 2.2 and 2.21
Human platelets
  Diffusion into the cell, result in words: too hydrophilic for any diffusion into the cell
  cNMP conc. inside platelets (% of external): 0.5 ± 0.1%
CHO cells
  cNMP conc. inside CHO cells (% of external): 0.3 ± 0.5%
[7]; concentrations up to 2 mM
  VASP phosphorylation (PKG site), result in words: no VASP phosphorylation
PKG Iβ
  Activation PKG Iβ Ka: 21 µM

## CCCC(=O)Nc1ncnc2c1ncn2[C@@H]1O[C@@H]2COP(=O)(O)O[C@H]2[C@H]1O [6-MB-cAMP, N^6-Monobutyryladenosine-3`,5`-cyclic monophosphate]
[3]
  Specificity ENZO cAMP-EIA: 0.004
[4]
  Specificity IBL cAMP-RIA: 0.012

## O=c1c2nc(Br)n([C@@H]3O[C@@H]4COP(=O)(O)O[C@H]4[C@H]3O)c2nc2[nH]c(-c3ccccc3)cn12 [8-Br-PET-cGMP, β-Phenyl-1,N^2-etheno-8-Bromoguanosine-3`,5`- cyclic monophosphate]
[1]
  Specificity ENZO cGMP-EIA: 0.10
[1]; ENZO cGMP-EIA
  Percent of the cGMP affinity to the antibody: 10%
[2]
  Specificity IBL cGMP-RIA: 0.015
[9]
  Relative binding EC50cGMP/EC50Analog: 0.08
Human platelets
  cNMP conc. inside platelets (% of external): 30.9 ± 5.7%
CHO cells
  cNMP conc. inside CHO cells (% of external): 24.1 ± 9.7%
[7]; human platelets, VASP phosphorylation
  Concentration sufficient to activate PKG: 0.25 µM
PKG Iβ
  Activation PKG Iβ Ka: 0.009 µM

## Nc1ncnc2c1nc(Br)n2[C@@H]1O[C@@H]2COP(=O)(O)O[C@H]2[C@H]1O [8-Br-cAMP, 8-Bromoadenosine-3`,5`- cyclic monophosphate]
[3]
  Specificity ENZO cAMP-EIA: 0.004
[4]
  Specificity IBL cAMP-RIA: 0.026
[5]
  Concentration needed for comparable VASP phosphorylation (PKA activation): 500 µM
PKA II
  Activation PKA II Ka: 0.09 µM

## Nc1nc2c(nc(Br)n2[C@@H]2O[C@@H]3COP(=O)(O)O[C@H]3[C@H]2O)c(=O)[nH]1 [8-Br-cGMP, 8-Bromoguanosine-3`,5`- cyclic monophosphate]
[1]
  Cross-reactivity / binding to the cGMP antibody in the EIA, result in words: strong cross-reactivity
  Specificity ENZO cGMP-EIA: 4.90
[2]
  Specificity IBL cGMP-RIA: 0.20
  Binding constant relative to cGMP: ~20%
[9]
  Relative binding EC50cGMP/EC50Analog: 6.40
Human platelets
  Time to equilibrium of inside/outside concentration: 10 to 20 min
  cNMP conc. inside platelets (% of external): 12.1 ± 3.5%
CHO cells
  cNMP conc. inside CHO cells (% of external): 13.5 ± 11.5%
[7]; human platelets
  Concentration for maximal VASP phosphorylation: 200 µM
PKG Iβ
  Activation PKG Iβ Ka: 1.0 µM

## CO[C@@H]1[C@@H]2OP(=O)(O)OC[C@H]2O[C@H]1n1c(Sc2ccc(Cl)cc2)nc2c(N)ncnc21 [8-pCPT-2′-OMe-cAMP, 8-(4-Chlorophenylthio)-2`-O-methyladenosine-3`,5`- cyclic monophosphate]
[3]
  Specificity ENZO cAMP-EIA: 0.0003
[1]
  Specificity ENZO cGMP-EIA: 0.0002
[4]
  Specificity IBL cAMP-RIA: 0.0066
[2]
  Specificity IBL cGMP-RIA: <10^−4

## Nc1ncnc2c1nc(Sc1ccc(Cl)cc1)n2[C@@H]1O[C@@H]2COP(=O)(O)O[C@H]2[C@H]1O [8-pCPT-cAMP, 8-(4-Chlorophenylthio)adenosine-3`,5`- cyclic monophosphate]
[3]
  Specificity ENZO cAMP-EIA: 0.0005

## CCCCCCC(C(C)O)n1cnc2c(N)ncnc21.Cl (centres unmarked) [EHNA, 3-(6-aminopurin-9-yl)nonan-2-ol hydrochloride]
[10]
  Interference / cross-reaction with the tested immunoassays, result in words: do not interfere

## CC(C)Cn1c(=O)n(C)c(=O)c2[nH]cnc21 [IBMX, 3-Isobutyl-1-methylxanthine]
[3]
  Specificity ENZO cAMP-EIA: <10^−5
[1]
  Specificity ENZO cGMP-EIA: <10^−6
[4]
  Specificity IBL cAMP-RIA: <10^−4
[2]
  Specificity IBL cGMP-RIA: <10^−6
[6]
  Specificity Cayman cGMP-EIA: <10^−5
[10]
  Interference / cross-reaction with the tested immunoassays, result in words: do not interfere

## Cn1c(=O)c2[nH]cnc2n(C)c1=O [Theophylline, 1,3-dimethyl-7H-purine-2,6-dione]
[10]
  Interference / cross-reaction with the tested immunoassays, result in words: do not interfere

## Nc1nc2c(ncn2[C@@H]2O[C@@H]3COP(=O)(O)O[C@H]3[C@H]2O)c(=O)[nH]1 [cGMP, Guanosine- 3`,5`- cyclic monophosphate]
[1]
  Specificity ENZO cGMP-EIA: 1.00
[2]
  Specificity IBL cGMP-RIA: 1.00
[6]
  Specificity Cayman cGMP-EIA: 1.00
[9]
  Relative binding EC50cGMP/EC50Analog: 1.00
PKG Iβ
  Activation PKG Iβ Ka: 0.9 µM

— publication PMC3145891 (Naunyn-Schmiedeberg's Archives of Pharmacology, 2011)
